Test results reported in ChEMBL document CHEMBL3856209, “Novel pyrazolopyridine derivatives as potential angiogenesis inhibitors: Synthesis, biological evaluation and transcriptome-based mechanistic analysis” (Eur J Med Chem, 2016).
pIC50: −log10 of the molar value. Activity calls are given as the source filed them. No cut-off for these calls is given here.

Key:
[1] = test system: HUVEC; assay: Antiangiogenic activity in HUVEC assessed as inhibition of VEGF-165-induced tube formation at 0.2 to 2 uM after 24 hrs by matrigel assay; format: functional, cell-based; conditions: Homo sapiens
In short: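 HUVEC seeded at 2×10^4 cells/well on growth factor-reduced Matrigel after pre-starvation, then given compound or vehicle (up to 0.1% v/v DMSO), with or without VEGF-165, for 24 h. Fixed in ice-cold ethanol and stained with haematoxylin-eosin. Tube-like structures counted in at least 5 fields/well and expressed as % of vehicle control; replicates from two independent experiments.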

[2] = test system: HUVEC (Homo sapiens); assay: Antiproliferative activity against human HUVEC cells assessed as decrease in VEGF-165-induced cell growth at 0.5 to 2 uM after 24 to 48 hrs by MTT assay
[3] = test system: Mus musculus; assay: Toxicity in C57BL/6 mouse allografted with mouse LLC cells at 0.05 to 0.2 mg/kg, ip administered thrice a week for 2 weeks starting 24 hrs before tumor implantation by clinical test; format: organism-based; conditions: in vivo
In short: (§1)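 Male C57BL/6 mice, 6–8 weeks old, in groups of 5–6, received 5×10^5 LLC cells sc in the right flank. Compound (0.05–0.2 mg/kg) or DMSO vehicle was given ip thrice weekly for 2 weeks, starting 24 h before implantation. Mice were weighed and examined clinically every other day. At end-point, kidney, lung, spleen, liver and heart sections were H&E-stained and examined microscopically.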

[4] = molecular target: Vascular endothelial growth factor receptor 2 (Homo sapiens) (UniProt P35968); assay: Inhibition of VEGF-165-induced VEGFR2 autophosphorylation in serum-starved HUVEC assessed as decrease in ERK1/2 phosphorylation at 2 uM preincubated for 2 hrs followed by VEGF-165 induction measured after 5 mins by Western blot analysis; format: cell-based
Chain of Vascular endothelial growth factor receptor 2 (Homo sapiens) (P35968 whole entry): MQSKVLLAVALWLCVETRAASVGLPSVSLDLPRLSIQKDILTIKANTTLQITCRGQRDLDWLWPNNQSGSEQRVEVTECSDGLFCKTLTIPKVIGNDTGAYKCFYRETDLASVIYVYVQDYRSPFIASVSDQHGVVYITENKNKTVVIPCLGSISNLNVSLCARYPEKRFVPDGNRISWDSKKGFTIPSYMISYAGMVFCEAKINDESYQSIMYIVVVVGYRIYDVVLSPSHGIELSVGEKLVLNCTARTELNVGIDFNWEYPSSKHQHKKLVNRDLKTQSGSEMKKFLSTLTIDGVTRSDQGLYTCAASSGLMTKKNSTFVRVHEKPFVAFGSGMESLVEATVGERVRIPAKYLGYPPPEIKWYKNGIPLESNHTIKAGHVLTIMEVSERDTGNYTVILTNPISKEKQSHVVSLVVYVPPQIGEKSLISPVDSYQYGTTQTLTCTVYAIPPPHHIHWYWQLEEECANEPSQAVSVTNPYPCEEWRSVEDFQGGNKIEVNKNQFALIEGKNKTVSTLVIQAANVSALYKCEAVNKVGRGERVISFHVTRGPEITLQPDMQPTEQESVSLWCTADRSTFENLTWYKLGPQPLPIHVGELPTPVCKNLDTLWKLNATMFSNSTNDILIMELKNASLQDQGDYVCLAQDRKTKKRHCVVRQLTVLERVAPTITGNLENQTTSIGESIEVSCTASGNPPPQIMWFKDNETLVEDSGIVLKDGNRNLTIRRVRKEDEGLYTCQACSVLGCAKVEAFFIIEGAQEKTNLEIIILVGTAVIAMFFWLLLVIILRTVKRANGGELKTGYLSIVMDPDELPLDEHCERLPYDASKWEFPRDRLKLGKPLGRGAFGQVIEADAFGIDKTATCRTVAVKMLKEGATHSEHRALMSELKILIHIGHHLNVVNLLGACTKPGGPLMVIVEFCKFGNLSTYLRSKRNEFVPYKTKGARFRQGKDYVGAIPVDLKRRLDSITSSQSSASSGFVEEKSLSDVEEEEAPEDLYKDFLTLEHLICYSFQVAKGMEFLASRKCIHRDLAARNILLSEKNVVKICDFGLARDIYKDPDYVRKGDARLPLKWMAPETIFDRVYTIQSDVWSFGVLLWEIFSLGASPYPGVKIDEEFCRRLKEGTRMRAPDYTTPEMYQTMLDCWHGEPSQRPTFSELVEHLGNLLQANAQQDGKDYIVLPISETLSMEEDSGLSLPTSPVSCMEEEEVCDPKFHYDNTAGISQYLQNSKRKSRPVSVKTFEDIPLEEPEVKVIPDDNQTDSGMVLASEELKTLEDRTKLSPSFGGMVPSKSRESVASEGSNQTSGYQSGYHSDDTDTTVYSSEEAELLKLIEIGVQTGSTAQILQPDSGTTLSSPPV
In short: (§2)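 Serum-starved HUVEC were given 2 µM compound or vehicle for 2 h, then VEGF-165 (50 ng/mL) or PBS for 5 min. Lysates with equal protein were run on SDS-PAGE and immunoblotted for phospho-VEGFR2 (Tyr951, 996, 1056, 1175), p-AKT Ser473, p-ERK1/2 and the total proteins. Detection was by ECL with densitometry. Phospho signals were normalized to total protein, n = 3.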

[5] = test system: HUVEC (Homo sapiens); assay: Antiproliferative activity against human HUVEC cells assessed as decrease in VEGF-165-induced cell growth at 0.5 to 2 uM after 24 to 48 hrs by CyQUANT cell proliferation assay
[6] = test system: EA.hy 926; assay: Antiproliferative activity against human EAhy926 cells assessed as decrease in cell viability at 0.2 to 2 uM after 24 to 48 hrs in presence of 2.5% fetal bovine serum by MTT assay; format: functional, cell-based
In short: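 EA.hy926 seeded at 4×10^3/well, adhered 24 h, and starved 4 h in 0.25% BSA medium. Then treated with compound or 0.1% v/v DMSO in medium with 2.5% FBS for 48 h. MTT 0.5 mg/mL for 4 h, A595 with 630 nm correction, cell number from a standard curve. Expressed as % of DMSO control; replicates from two independent experiments.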

[7] = molecular target: Vascular endothelial growth factor receptor 2 (Homo sapiens) (UniProt P35968); assay: Inhibition of VEGF-165-induced VEGFR2 autophosphorylation in serum-starved HUVEC assessed as decrease in AKT phosphorylation at 2 uM preincubated for 2 hrs followed by VEGF-165 induction measured after 5 mins by Western blot analysis; format: cell-based; in short: as §2
[8] = Antiproliferative activity against human EAhy926 cells assessed as decrease in cell viability after 24 to 48 hrs in presence of 2.5% fetal bovine serum by MTT assay; format: functional, cell-based; conditions: EA.hy 926
In short: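 EA.hy926 in DMEM with 2.5% FBS exposed 48 h to serial 1:2 compound dilutions spanning 0.125–50 μM. Viable cells measured by MTT (0.5 mg/mL, 4 h, A595/630 nm). IC50 (mean ± SEM) fitted by non-linear regression from eight or more points.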

[9] = test system: HUVEC; assay: Inhibition of total protein tyrosine kinase activity in serum-starved HUVEC at 1 to 4 uM after 2 hrs; format: cell-based; conditions: Homo sapiens
[10] = test system: Mus musculus; assay: Toxicity in C57BL/6 mouse allografted with mouse LLC cells assessed as effect on vital organs at 0.05 to 0.2 mg/kg, ip administered thrice a week for 2 weeks starting 24 hrs before tumor implantation by haematoxylin-eosin staining-based microscopic analysis; format: organism-based; conditions: in vivo; in short: as §1
[11] = test system: HUVEC; assay: Antimigratory activity in HUVEC at 0.2 to 2 uM after 6 hrs in presence of 5% fetal bovine serum by transwell assay; format: functional, cell-based; conditions: Homo sapiens
In short: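 Serum-starved confluent HUVEC pre-treated overnight with compound or vehicle in 5% FBS medium. Then placed in the upper chamber of 8 µm-pore Transwells (6×10^4 cells/well) and allowed to migrate 6 h toward 5% FBS or starvation medium. Migrated cells fixed, H&E stained, and counted in five fields/well; expressed as % of control; replicates from two independent experiments.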

[12] = test system: HUVEC; assay: Inhibition of VEGF-165-induced HUVEC chemotactic migration at 0.2 to 2 uM after 6 hrs by transwell assay; format: functional, cell-based; conditions: Homo sapiens
In short: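 Serum-starved HUVEC were pre-treated overnight with compound or vehicle in 5% FBS medium. Cells were then seeded at 6×10^4 per upper Transwell chamber (8 µm pores) and migrated for 6 h toward VEGF-165 (50 ng/mL) or starvation medium. Migrated cells were ethanol-fixed, stained with H&E and counted in five fields per well. Results are % of control from at least two independent experiments.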

[13] = molecular target: Vascular endothelial growth factor receptor 2 (Homo sapiens) (UniProt P35968); assay: Inhibition of VEGF-165-induced VEGFR2 autophosphorylation at Tyr1175 in serum-starved HUVEC at 2 uM preincubated for 2 hrs followed by VEGF-165 induction measured after 5 mins by Western blot analysis; format: cell-based; in short: as §2
[14] = test system: Lewis lung carcinoma; assay: Antiangiogenic activity in mouse LLC cells allografted in C57BL/6 mouse assessed as decrease of microvessel density in tumor at 0.2 mg/kg, ip administered thrice a week for 2 weeks starting 24 hrs before tumor implantation measured post last dose by IHC analysis; format: functional, organism-based
In short: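 Male 6–8 week C57BL/6 mice (groups of 5–6) inoculated sc in the right flank with 5×10^5 LLC cells. Compound (0.2 mg/kg) or DMSO vehicle given ip thrice weekly for 2 weeks, starting 24 h before implantation. Tumors measured by caliper every other day. At end-point, anti-CD31 IHC (1:100) of tumor sections, with immunoreactive cells counted in six high-power fields.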

inhibition [4]: Active
inhibition [7]: Active
inhibition [9]: Active
inhibition [13]: Active
SMILES: COc1ccc(Cn2nc(-c3ccccc3)c3cc(Nc4ccccc4)nc(N4CCNCC4)c32)cc1
inhibition [1]: Active
Activity [2]: Active
Activity [3]: Non-Toxic
Activity [5]: Active
Activity [6]: Active
pIC50 [8]: 4.85
Activity [10]: Non-Toxic
Activity [11]: Active
inhibition [12]: Active
Activity [14]: Active
